Experimental data pooled from the literature.
Target: Serine/threonine-protein kinase Nek3 (NEK3, Homo sapiens, UniProt P51956)
One construct used (P51956 1-506): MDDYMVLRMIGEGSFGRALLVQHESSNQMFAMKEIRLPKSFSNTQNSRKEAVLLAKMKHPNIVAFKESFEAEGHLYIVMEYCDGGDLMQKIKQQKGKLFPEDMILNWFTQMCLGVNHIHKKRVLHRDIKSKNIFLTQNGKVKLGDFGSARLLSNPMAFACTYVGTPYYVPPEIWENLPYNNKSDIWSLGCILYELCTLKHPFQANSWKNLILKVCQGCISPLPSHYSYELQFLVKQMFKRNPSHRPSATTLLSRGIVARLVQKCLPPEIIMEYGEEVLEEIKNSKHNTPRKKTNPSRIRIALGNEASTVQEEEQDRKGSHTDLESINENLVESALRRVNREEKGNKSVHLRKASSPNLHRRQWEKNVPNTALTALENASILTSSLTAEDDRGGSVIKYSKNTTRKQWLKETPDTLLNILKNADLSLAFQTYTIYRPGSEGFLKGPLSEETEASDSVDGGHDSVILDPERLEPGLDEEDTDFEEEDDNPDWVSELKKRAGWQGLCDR

CCCOc1ccc(OC)c(F)c1C(=O)c1ccc(C(=O)N[C@@H]2CNC[C@H]2NC(=O)c2ccc3[nH]ncc3c2)cc1 — remaining activity (enzyme activity, inhibitor; 10 µM): 101%
C[C@H](NC(=O)c1cnc2n1[C@](C)(Cc1ccc(C#N)cc1)C(=O)N2c1cc(Cl)c(F)c(Cl)c1)C(=O)NC1(c2ccccn2)CC1 — remaining binding (cell-free assay, competition with immobilised ligand; 1 µM): 100%
Nc1ncnc2occ(-c3ccc(NC(=O)Nc4cc(C(F)(F)F)ccc4F)cc3)c12 — remaining signal (cell-free assay, inhibitor; 20 µM): 63%
CN(C)C(=O)Cn1cc(-c2nc([C@@](C)(c3ccc(-c4cnc(N)nc4)cc3)C3CC3)no2)cn1 — remaining binding (cell-free assay, competition with immobilised ligand; 1 µM): 87%
CC(C)(C)c1nc(-c2cccc(NS(=O)(=O)c3c(F)cccc3F)c2F)c(-c2ccnc(N)n2)s1 — remaining activity (enzyme activity, inhibitor, radiometric; 1 µM): 85%
CNCc1ccccc1-c1csc([C@@H](C)Nc2nc(C)nc3cc(OC)c(OC)cc23)c1 — remaining binding (cell-free assay, competition with immobilised ligand; 1 µM): 100%
O=C1Nc2ccc(Cl)cc2C1=Cc1cc(Cl)c(O)c(Cl)c1 — remaining signal (cell-free assay; 0.5 µM): 94%
Cn1cnc(Br)c1C1=CN(c2ncnc3[nH]cnc23)CCS1 — inhibition (enzyme activity, inhibitor, radiometric; 2 µM): 79.9%
CCN(CC)CCNC(=O)c1c(C)[nH]c(/C=C2\C(=O)Nc3ccc(F)cc32)c1C — remaining signal (cell-free assay; 0.5 µM): 91.6%
Nc1c(C(=O)NCc2ccc(C(=O)NCCCC3CCCCC3)cc2)cnn1-c1ccccc1 — remaining binding (cell-free assay, competition with immobilised ligand; 0.1 µM): 100%
c1ccc(CNc2nc(N3CCOc4ccccc43)nc3c2CCCC3)cc1 — inhibition (target engagement in cells, inhibitor, chemoproteomics; 20 mM): 5.9%
CCCS(=O)(=O)Nc1ccc(F)c(C(=O)c2c[nH]c3ncc(-c4ccc(Cl)cc4)cc23)c1F — inhibition (enzyme activity, inhibitor; 1 µM): < 10%
C[C@H](c1ccnc(Nc2nc3ccc(-c4cc(N(C)C)ncn4)cc3[nH]2)c1)N1CCN(C(=O)CC(F)(F)F)CC1 — remaining binding (cell-free assay, competition with immobilised ligand; 0.1 µM): 100%
O=C(Nc1cnn(-c2csc(C(=O)NC3COC3)c2)c1)Nc1c(F)cccc1Cl — remaining activity (enzyme activity, inhibitor; 5 µM): 87.2%
Cc1ccc(C(=O)Nc2ccc(CN3CCN(C)CC3)c(C(F)(F)F)c2)cc1C#Cc1cnc2cccnn12 — remaining activity (enzyme activity, inhibitor; 23.5 nM): 86%
CN1CC(Oc2cnc(C#N)cc2-c2ccn3nc(NC(=O)C4CC4)cc3c2)C1 — inhibition (enzyme activity, inhibitor; 1 µM): 12%
O=C1NC(=O)c2cc(Nc3ccc(F)cc3)c(Nc3ccc(F)cc3)cc21 — remaining signal (cell-free assay; 0.5 µM): 99.1%
CCCCNc1ncc2c(-c3ccc(F)cc3)nn(C[C@H]3CC[C@H](N)CC3)c2n1 — inhibition (target engagement in cells, inhibitor, chemoproteomics; 20 mM): 10.1%
